This sample holds only a part of the variants without activity.
B1: tRNA (parent)
chain: GUUCCGUUGGCGUAAUGGUAACGCGUCUCCCUCCUAAGGAGAAGACUGCGGGUUCGAGUCCCGUACGGAACG

Variants of: B1
Test: yeast fitness relative to wild type (ratio to wild type); higher = fitter; tRNA-Arg(CCU), competitive growth, 37 C, YPD
Method in brief: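 For this measurement, the tRNA-Arg(CCU) gene was varied by chemical synthesis at a 3% per-site mutation rate across 69 sites, and each variant was placed at the native genomic locus in Saccharomyces cerevisiae. The pooled strains went through a 24-hour competition in YPD at 37°C in six parallel replicates, with amplicons from start and end populations read by 100-nucleotide paired-end sequencing. Darwinian fitness relative to wild type followed from the change in each genotype's frequency. Genotypes needed ≥ 100 starting reads, and estimates < 0.5 were set to 0.5.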
Variant U3C G50A A57G has a yeast fitness of 0.632.
With U3C G50A A65U the yeast fitness was 0.652.
Work on U3C G51A A69C yielded a yeast fitness of 0.602.
U3C G51C gave a yeast fitness of 0.521.
In the case of U3C G51C A57G, the yeast fitness is reported as no more than 0.5.
Variant U3C G52A has a yeast fitness of 0.743.
U3C G52A G68A showed a yeast fitness of no more than 0.5.
In the case of U3C G56A, the yeast fitness is reported as 1.03.
With U3C G56A A69C the yeast fitness was 0.802.
Work on U3C G56A C60A yielded a yeast fitness of 0.568.
U3C G58A C61U A70G showed a yeast fitness of 0.777.
For U3C G58A G68C, the yeast fitness was 0.59.
U3C G58C gave a yeast fitness of 0.97.
U3C G58C G67C showed a yeast fitness of 0.701.
Work on U3C G63A yielded a yeast fitness of 0.909.
U3C G63C gave a yeast fitness of 0.747.
In the case of U3C G67A, the yeast fitness is reported as 0.871.
U3C G68U gave a yeast fitness of 0.857.
In the case of U3C U7A, the yeast fitness is reported as 0.772.
U3C U7A A42C C49U C55U gave a yeast fitness of no more than 0.5.
With U3C U7A C27A the yeast fitness was no more than 0.5.
For U3C U7A C29A G58A C61G A70U, the yeast fitness was 0.531.
U3C U7A G44C C61U C62U G63C C66U A69G gave a yeast fitness of no more than 0.5.
Variant U3C U7C G41A A42C G50C A70G has a yeast fitness of no more than 0.5.
In the case of U3C U7C U8A A15U G50A U53A, the yeast fitness is reported as no more than 0.5.
In the case of U3C U7G G38C, the yeast fitness is reported as no more than 0.5.
With U3C U8A A15C C31G C49U A57U G67C the yeast fitness was no more than 0.5.
Work on U3C U8A C66A yielded a yeast fitness of 0.529.
With U3C U8A G25A A45G the yeast fitness was 0.578.
Work on U3C U8A U19A yielded a yeast fitness of 0.63.
Variant U3C U8C C27G C33A has a yeast fitness of no more than 0.5.
Variant U3C U8G A20G C24G has a yeast fitness of no more than 0.5.
Work on U3C U8G U32A C33G yielded a yeast fitness of no more than 0.5.
Variant U3C U8G U32A C33G A43U C61U C62U has a yeast fitness of no more than 0.5.
For U3C U8G U32A C33G C62U A65G, the yeast fitness was no more than 0.5.
For U3C U13A A20C C30A C31A U54A C55U, the yeast fitness was no more than 0.5.
Work on U3C U13A C31U G41A yielded a yeast fitness of 0.524.
For U3C U13C G17A C24U G52A, the yeast fitness was no more than 0.5.
U3C U16C C30G C31G A37U G56C showed a yeast fitness of no more than 0.5.
In the case of U3C U16C C49G, the yeast fitness is reported as no more than 0.5.
U3C U16C G44A A45U C60A gave a yeast fitness of no more than 0.5.
In the case of U3C U16G U19A A43U A57U, the yeast fitness is reported as no more than 0.5.
For U3C U19A A65G, the yeast fitness was 0.796.
With U3C U19A C22U the yeast fitness was 0.558.
Variant U3C U19A C27G C62U has a yeast fitness of no more than 0.5.
With U3C U19A C27U the yeast fitness was 0.696.
U3C U19C C34U U53C gave a yeast fitness of no more than 0.5.
In the case of U3C U19G A21C U32A A37U, the yeast fitness is reported as no more than 0.5.
U3C U19G A43U A65G G68A showed a yeast fitness of no more than 0.5.
With U3C U19G C27G C33G U53G the yeast fitness was 0.578.
U3C U19G C61U showed a yeast fitness of no more than 0.5.
U3C U26A C31U showed a yeast fitness of 1.02.
U3C U26C C30U A37G C61A showed a yeast fitness of no more than 0.5.
Variant U3C U26C G44C U54A has a yeast fitness of no more than 0.5.
In the case of U3C U28A U35C A37C G56C A57G G68U, the yeast fitness is reported as no more than 0.5.
With U3C U28G A57C the yeast fitness was no more than 0.5.
Variant U3C U32A has a yeast fitness of 0.817.
U3C U32C A65U G68A gave a yeast fitness of no more than 0.5.
U3C U32C C33U A42U showed a yeast fitness of 0.563.
U3C U32G A40C G41A gave a yeast fitness of no more than 0.5.
U3C U32G C61A C62A showed a yeast fitness of 0.53.
Work on U3C U35C A57G yielded a yeast fitness of 0.541.
U3C U53A showed a yeast fitness of 0.664.
In the case of U3C U54C G67C, the yeast fitness is reported as no more than 0.5.
In the case of U3C U59C, the yeast fitness is reported as 0.961.
Work on U3G yielded a yeast fitness of 0.978.
Variant U3G A14C C24G C60U U64A has a yeast fitness of no more than 0.5.
Variant U3G A14G A43U U54A A57C has a yeast fitness of no more than 0.5.
Variant U3G A14G C30U G48C G68C has a yeast fitness of no more than 0.5.
Work on U3G A14G C62A yielded a yeast fitness of 0.603.
Variant U3G A14G C62G A69G has a yeast fitness of no more than 0.5.
In the case of U3G A14U C30U C55A, the yeast fitness is reported as no more than 0.5.
Work on U3G A15G A21U C24U G38A C61G C66U A69U yielded a yeast fitness of no more than 0.5.
Work on U3G A15G A21U G48A yielded a yeast fitness of no more than 0.5.
U3G A15G C24G G50A C55U showed a yeast fitness of 0.613.
With U3G A15U A36G the yeast fitness was no more than 0.5.
With U3G A15U C46G C61A the yeast fitness was no more than 0.5.
For U3G A15U C61A, the yeast fitness was no more than 0.5.
U3G A20C gave a yeast fitness of 0.987.
For U3G A20G C49U, the yeast fitness was no more than 0.5.
U3G A21C G51A showed a yeast fitness of 0.605.
In the case of U3G A21G A57C, the yeast fitness is reported as no more than 0.5.
Work on U3G A37G yielded a yeast fitness of 0.724.
U3G A37U U54C G58A C66U gave a yeast fitness of no more than 0.5.
U3G A40G C46A showed a yeast fitness of 0.665.
For U3G A40U A45U, the yeast fitness was 0.585.
For U3G A42G C62G, the yeast fitness was no more than 0.5.
U3G A43G gave a yeast fitness of 0.936.
Variant U3G A43G A65U has a yeast fitness of 0.701.
U3G A45C G63A A69U showed a yeast fitness of 0.831.
U3G A45G A57G gave a yeast fitness of 0.717.
Variant U3G A45G A65G has a yeast fitness of 0.729.
U3G A65U showed a yeast fitness of 0.855.
In the case of U3G A69C, the yeast fitness is reported as 0.867.
Work on U3G A70C yielded a yeast fitness of 0.897.
U3G C4A showed a yeast fitness of 0.949.
In the case of U3G C4A A40U C62U G63C, the yeast fitness is reported as no more than 0.5.
For U3G C4A G6A U35C, the yeast fitness was no more than 0.5.
For U3G C4A G9A G56A C61G, the yeast fitness was no more than 0.5.
Work on U3G C4A G12A C29A C30G yielded a yeast fitness of 0.556.
For U3G C4U C22A, the yeast fitness was no more than 0.5.
For U3G C4U U35A G58A, the yeast fitness was no more than 0.5.
U3G C4U U35A G58A G67A showed a yeast fitness of no more than 0.5.
In the case of U3G C5A G63A, the yeast fitness is reported as no more than 0.5.
With U3G C5G A20C A43C the yeast fitness was 0.557.
Work on U3G C5G C11U C29U U32C yielded a yeast fitness of no more than 0.5.
In the case of U3G C5G C11U C29U U32C C60U, the yeast fitness is reported as no more than 0.5.
In the case of U3G C5G G10A C30A C31G C49A C60U G67A, the yeast fitness is reported as 0.572.
U3G C5G U19C C66U gave a yeast fitness of 0.57.
Work on U3G C5U A65U yielded a yeast fitness of 0.651.
U3G C5U A70G showed a yeast fitness of no more than 0.5.
In the case of U3G C5U C30U A40U C49U, the yeast fitness is reported as no more than 0.5.
U3G C5U G10A C31U G41C A43C gave a yeast fitness of no more than 0.5.
U3G C5U G10A C55U gave a yeast fitness of no more than 0.5.
U3G C5U G10A G18C C24U A45C showed a yeast fitness of 0.553.
Work on U3G C5U G39C U47A yielded a yeast fitness of 0.538.
Variant U3G C5U G51A has a yeast fitness of no more than 0.5.
U3G C5U U26A showed a yeast fitness of no more than 0.5.
Variant U3G C5U U26A A45C U59C has a yeast fitness of no more than 0.5.
For U3G C5U U26A G38A C62U A70U, the yeast fitness was no more than 0.5.
With U3G C11G the yeast fitness was 0.556.
With U3G C11G A65U C66U the yeast fitness was no more than 0.5.
U3G C11G C34U C55U gave a yeast fitness of no more than 0.5.
U3G C11U showed a yeast fitness of 0.748.
U3G C11U A21U G44C A57U showed a yeast fitness of no more than 0.5.
For U3G C11U C46U C61G, the yeast fitness was no more than 0.5.
With U3G C11U G17A U19C A20U A42C A65C A69U the yeast fitness was no more than 0.5.
U3G C11U G68A showed a yeast fitness of no more than 0.5.
For U3G C11U U19C A20U A42C A65C, the yeast fitness was no more than 0.5.
U3G C11U U19C A20U A42C A65C A69U gave a yeast fitness of 0.537.
U3G C11U U19C A20U A42C C49U G56C showed a yeast fitness of no more than 0.5.
U3G C11U U35A G38A C66U gave a yeast fitness of no more than 0.5.
Variant U3G C11U U47A G48C has a yeast fitness of 0.675.
In the case of U3G C11U U64C, the yeast fitness is reported as no more than 0.5.
U3G C22A C24U U35G A45U A65U A70U gave a yeast fitness of no more than 0.5.
In the case of U3G C22A G25C C33U, the yeast fitness is reported as 0.606.
For U3G C22U A57G C60A, the yeast fitness was no more than 0.5.
U3G C24A G58A showed a yeast fitness of no more than 0.5.
With U3G C24U C27G C30A A65U A69U the yeast fitness was no more than 0.5.
In the case of U3G C24U C31U, the yeast fitness is reported as 0.793.
U3G C24U C31U A69U showed a yeast fitness of 0.839.
U3G C24U G58A U59A A65U gave a yeast fitness of 0.514.
U3G C24U U28C showed a yeast fitness of 0.599.
With U3G C27A the yeast fitness was 0.633.
Work on U3G C27G G50C yielded a yeast fitness of no more than 0.5.
Variant U3G C29A has a yeast fitness of 0.533.
U3G C29G A45G gave a yeast fitness of 0.594.
U3G C30G A40C C46U C49U G68C showed a yeast fitness of no more than 0.5.
Work on U3G C30G C49U yielded a yeast fitness of no more than 0.5.
Work on U3G C30U A43U G48C G68C yielded a yeast fitness of no more than 0.5.
In the case of U3G C30U G48A, the yeast fitness is reported as no more than 0.5.
In the case of U3G C31A G41A, the yeast fitness is reported as no more than 0.5.
Variant U3G C31A G50A G67A has a yeast fitness of no more than 0.5.
Variant U3G C31U has a yeast fitness of 1.
In the case of U3G C33U, the yeast fitness is reported as 0.691.
U3G C33U A42G C61A showed a yeast fitness of 0.538.
For U3G C34G C62U, the yeast fitness was no more than 0.5.
With U3G C46A the yeast fitness was 0.802.
In the case of U3G C46U, the yeast fitness is reported as 0.903.
For U3G C46U U59A, the yeast fitness was 0.562.
U3G C55A gave a yeast fitness of 0.644.
Work on U3G C60A C66U yielded a yeast fitness of no more than 0.5.
U3G C62G showed a yeast fitness of 0.739.
Variant U3G C62U has a yeast fitness of 0.873.
Work on U3G C62U A70U yielded a yeast fitness of 0.551.
Work on U3G C66A yielded a yeast fitness of 0.591.
U3G C66G gave a yeast fitness of 0.712.

— the RNAGym collection of RNA variant scans (doi:10.1126/science.aae0568)
